Results as given in article PMC9279635 (Acta Pharmaceutica Sinica. B, 2021).
Where two headings read alike, the source gives them in different places.

Experiments:
DDR1 = DDR1 (Homo sapiens, UniProt Q08345); test: ELISA kinase assay, DDR1; type: biochemical
DDR2 = target: T1, DDR2 (Homo sapiens, UniProt Q16832); test: ELISA kinase assay, DDR2; type: biochemical
T1 sequence (Q16832 22-855): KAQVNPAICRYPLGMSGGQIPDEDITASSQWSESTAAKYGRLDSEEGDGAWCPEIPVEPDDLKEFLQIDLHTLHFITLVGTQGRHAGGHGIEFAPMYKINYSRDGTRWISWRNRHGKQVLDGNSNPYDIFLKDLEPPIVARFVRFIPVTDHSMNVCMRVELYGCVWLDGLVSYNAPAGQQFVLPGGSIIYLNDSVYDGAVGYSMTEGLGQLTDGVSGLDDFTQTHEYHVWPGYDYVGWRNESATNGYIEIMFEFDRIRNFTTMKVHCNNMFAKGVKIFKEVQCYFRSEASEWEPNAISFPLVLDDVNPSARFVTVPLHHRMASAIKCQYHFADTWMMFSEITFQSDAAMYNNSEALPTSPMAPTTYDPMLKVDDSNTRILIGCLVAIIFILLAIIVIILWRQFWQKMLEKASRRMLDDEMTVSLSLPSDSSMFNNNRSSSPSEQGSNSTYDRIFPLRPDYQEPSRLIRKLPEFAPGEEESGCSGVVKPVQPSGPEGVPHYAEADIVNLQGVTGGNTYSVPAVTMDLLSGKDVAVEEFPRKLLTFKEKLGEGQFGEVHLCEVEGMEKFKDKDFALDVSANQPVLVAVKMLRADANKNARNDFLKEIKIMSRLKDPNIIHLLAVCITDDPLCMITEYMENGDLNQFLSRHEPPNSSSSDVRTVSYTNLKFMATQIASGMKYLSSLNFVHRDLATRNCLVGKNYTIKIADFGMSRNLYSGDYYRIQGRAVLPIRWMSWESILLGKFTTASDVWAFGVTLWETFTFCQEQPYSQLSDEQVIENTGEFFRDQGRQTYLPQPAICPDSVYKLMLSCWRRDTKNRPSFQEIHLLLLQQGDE

[1] = test system: DDR2 phosphorylation in MRC-5; test: DDR2 phosphorylation in TGF-β stimulated MRC-5; type: cell-based; conditions: 1 μmol/L, MRC-5, 24 h TGF-β stimulation
Procedure, shortened: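 Confluent MRC-5 fibroblasts are stimulated with TGF-β (5 ng/mL) and treated with a range of test compound concentrations for 24 h. Western blots are probed for phospho-DDR2, fibronectin, α-SMA, with GAPDH as loading control.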

RET = RET (Homo sapiens, UniProt P07949); test: ELISA kinase assay, RET; type: biochemical; conditions: for inhibition at 0.1 µM: read-out: RET inhibition @100 nmol/L
Sequence of RET (P07949 29-1114): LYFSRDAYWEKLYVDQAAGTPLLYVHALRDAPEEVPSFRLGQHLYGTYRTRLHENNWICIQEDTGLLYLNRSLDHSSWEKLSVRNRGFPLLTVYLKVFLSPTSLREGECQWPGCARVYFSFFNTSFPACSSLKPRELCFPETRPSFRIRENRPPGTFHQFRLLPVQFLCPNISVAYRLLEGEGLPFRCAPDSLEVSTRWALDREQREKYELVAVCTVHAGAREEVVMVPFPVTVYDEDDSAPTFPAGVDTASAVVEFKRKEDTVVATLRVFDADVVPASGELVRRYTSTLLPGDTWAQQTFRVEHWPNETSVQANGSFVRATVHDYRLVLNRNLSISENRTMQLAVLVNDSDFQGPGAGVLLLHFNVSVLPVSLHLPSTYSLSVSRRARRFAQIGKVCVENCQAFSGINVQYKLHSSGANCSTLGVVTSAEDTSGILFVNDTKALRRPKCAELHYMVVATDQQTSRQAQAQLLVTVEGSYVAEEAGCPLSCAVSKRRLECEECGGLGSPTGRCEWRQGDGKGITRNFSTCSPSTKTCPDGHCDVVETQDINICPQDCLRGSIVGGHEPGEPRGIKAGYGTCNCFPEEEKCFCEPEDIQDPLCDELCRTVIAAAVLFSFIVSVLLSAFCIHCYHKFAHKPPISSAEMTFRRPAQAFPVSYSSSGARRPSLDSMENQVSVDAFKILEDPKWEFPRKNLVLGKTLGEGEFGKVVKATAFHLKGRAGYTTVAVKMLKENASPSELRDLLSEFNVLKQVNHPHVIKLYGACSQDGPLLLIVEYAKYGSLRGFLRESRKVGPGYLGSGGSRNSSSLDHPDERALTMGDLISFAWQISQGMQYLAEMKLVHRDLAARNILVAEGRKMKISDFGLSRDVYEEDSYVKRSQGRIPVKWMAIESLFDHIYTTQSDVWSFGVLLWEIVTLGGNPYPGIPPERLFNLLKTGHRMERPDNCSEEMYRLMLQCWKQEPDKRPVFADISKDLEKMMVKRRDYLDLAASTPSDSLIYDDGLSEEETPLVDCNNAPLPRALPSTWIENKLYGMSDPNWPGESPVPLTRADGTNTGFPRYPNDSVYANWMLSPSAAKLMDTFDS

Flt-3 = target: T2, Flt-3 (Homo sapiens, UniProt P36888); test: ELISA kinase assay, Flt-3; type: biochemical; conditions: for inhibition at 0.1 µM: read-out: Flt-3 inhibition@100 nmol/L
T2 sequence (P36888 27-993): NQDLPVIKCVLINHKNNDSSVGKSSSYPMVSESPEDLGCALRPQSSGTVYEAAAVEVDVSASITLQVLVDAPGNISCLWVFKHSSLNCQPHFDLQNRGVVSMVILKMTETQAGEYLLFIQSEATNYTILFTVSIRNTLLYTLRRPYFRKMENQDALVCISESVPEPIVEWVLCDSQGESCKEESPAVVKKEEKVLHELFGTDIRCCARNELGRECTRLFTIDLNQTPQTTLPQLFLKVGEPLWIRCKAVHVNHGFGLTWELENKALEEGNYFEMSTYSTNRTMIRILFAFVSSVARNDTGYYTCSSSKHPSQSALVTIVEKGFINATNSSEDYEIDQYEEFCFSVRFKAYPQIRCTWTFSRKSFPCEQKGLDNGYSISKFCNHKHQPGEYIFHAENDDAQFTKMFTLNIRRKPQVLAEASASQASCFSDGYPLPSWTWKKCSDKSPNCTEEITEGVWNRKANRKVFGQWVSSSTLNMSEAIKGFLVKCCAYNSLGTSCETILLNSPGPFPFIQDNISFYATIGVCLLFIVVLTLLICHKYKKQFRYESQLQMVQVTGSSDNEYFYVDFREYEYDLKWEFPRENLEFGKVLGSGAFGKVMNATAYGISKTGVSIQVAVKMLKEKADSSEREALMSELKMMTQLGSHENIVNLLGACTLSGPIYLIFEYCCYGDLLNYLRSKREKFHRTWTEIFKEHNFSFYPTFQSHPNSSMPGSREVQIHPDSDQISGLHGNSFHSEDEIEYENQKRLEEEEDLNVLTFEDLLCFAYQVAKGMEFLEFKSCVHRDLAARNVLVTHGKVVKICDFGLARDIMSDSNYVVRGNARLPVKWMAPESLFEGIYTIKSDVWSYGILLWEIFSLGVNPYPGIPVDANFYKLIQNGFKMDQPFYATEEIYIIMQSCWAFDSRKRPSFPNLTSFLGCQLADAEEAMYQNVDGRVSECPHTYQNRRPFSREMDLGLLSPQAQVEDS

KDR = KDR (Homo sapiens, UniProt P35968); test: ELISA kinase assay, KDR; type: biochemical; conditions: for inhibition at 0.1 µM: read-out: KDR inhibition @100 nmol/L
Sequence of KDR (P35968 20-1356): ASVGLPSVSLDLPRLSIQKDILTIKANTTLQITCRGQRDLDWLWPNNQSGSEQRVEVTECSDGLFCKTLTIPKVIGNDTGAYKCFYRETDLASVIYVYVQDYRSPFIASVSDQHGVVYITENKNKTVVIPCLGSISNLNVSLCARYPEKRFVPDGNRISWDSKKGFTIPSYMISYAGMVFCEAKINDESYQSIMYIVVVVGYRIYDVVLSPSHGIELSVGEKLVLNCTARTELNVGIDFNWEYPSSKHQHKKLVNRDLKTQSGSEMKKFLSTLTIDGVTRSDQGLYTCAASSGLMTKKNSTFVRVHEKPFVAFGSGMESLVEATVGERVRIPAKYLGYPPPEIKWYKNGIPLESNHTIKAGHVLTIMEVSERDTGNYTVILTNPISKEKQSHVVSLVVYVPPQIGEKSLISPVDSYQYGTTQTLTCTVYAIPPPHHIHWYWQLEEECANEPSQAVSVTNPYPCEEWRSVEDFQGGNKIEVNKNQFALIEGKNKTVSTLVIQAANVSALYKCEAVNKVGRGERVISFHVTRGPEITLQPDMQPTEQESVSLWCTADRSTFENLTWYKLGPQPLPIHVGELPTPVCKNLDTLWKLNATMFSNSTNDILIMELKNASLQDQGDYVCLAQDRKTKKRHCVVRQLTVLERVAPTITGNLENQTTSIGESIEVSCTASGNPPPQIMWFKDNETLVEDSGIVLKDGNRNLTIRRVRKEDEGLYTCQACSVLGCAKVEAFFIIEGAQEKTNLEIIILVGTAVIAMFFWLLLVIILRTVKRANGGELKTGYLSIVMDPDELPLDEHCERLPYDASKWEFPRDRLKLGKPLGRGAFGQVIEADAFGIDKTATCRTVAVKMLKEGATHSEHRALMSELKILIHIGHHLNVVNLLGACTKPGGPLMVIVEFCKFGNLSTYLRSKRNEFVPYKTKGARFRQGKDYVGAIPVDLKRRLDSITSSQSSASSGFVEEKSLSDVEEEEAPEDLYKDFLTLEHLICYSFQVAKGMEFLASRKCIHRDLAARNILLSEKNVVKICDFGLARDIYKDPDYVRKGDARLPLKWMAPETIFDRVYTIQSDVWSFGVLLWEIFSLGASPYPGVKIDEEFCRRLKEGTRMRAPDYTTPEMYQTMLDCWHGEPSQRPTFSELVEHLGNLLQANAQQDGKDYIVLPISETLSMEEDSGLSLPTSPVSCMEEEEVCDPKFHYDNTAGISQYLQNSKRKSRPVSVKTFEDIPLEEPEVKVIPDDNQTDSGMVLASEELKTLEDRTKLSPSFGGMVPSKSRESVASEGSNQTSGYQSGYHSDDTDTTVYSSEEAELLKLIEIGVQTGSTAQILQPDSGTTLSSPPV

ABL = ABL (Homo sapiens, UniProt P00519); test: Kinase selectivity test, ABL; type: biochemical; conditions: 10 nmol/L
Sequence of ABL (P00519 whole entry): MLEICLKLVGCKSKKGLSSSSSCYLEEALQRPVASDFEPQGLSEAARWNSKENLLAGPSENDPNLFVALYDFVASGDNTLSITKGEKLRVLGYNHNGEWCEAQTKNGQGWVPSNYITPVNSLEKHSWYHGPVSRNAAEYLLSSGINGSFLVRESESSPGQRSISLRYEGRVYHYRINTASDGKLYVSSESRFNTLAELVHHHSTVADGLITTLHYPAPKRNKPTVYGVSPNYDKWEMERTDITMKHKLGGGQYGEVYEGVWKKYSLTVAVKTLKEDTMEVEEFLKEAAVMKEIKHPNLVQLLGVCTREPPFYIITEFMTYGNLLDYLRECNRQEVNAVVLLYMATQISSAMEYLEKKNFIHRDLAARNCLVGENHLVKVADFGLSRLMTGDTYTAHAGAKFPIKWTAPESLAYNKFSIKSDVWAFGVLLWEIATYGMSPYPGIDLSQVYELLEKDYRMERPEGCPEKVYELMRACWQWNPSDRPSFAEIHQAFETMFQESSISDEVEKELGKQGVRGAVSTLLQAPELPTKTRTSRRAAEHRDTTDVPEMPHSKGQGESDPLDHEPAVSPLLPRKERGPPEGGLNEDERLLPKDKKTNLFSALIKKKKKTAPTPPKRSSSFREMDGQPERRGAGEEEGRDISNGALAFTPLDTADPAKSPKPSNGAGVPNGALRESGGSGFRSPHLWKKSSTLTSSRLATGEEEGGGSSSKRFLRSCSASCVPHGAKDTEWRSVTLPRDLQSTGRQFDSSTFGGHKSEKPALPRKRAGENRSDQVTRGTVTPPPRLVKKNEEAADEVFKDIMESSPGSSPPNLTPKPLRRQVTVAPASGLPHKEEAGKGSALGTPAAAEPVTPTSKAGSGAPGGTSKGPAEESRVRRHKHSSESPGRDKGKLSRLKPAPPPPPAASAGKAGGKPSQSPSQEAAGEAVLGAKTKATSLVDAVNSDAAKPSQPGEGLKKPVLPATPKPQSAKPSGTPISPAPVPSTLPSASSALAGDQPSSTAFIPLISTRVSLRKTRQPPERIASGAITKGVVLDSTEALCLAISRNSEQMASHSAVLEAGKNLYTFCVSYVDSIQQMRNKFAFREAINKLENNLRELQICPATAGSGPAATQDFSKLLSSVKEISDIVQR

[2] = test system: bleomycin-induced pulmonary fibrosis; test: BLM induced mouse lung fibrosis; type: in vivo, mice (C57BL/6)
Procedure, shortened: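 Bleomycin (1.7 U/kg) or saline is given intratracheally to mice. After 7 days, test compound is dosed once daily for 21 days (n = 6–9/group). Body weight is tracked over the period. On day 21, lung sections are stained with H&E, F4/80, Masson and COL-1, and H&E and Masson sections are scored. Data are mean ± SEM, analysed by one-way ANOVA with Fisher's LSD.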

[3] = DDR2 IC50, two separate experiments

Sequence of DDR1 (Q08345 19-913): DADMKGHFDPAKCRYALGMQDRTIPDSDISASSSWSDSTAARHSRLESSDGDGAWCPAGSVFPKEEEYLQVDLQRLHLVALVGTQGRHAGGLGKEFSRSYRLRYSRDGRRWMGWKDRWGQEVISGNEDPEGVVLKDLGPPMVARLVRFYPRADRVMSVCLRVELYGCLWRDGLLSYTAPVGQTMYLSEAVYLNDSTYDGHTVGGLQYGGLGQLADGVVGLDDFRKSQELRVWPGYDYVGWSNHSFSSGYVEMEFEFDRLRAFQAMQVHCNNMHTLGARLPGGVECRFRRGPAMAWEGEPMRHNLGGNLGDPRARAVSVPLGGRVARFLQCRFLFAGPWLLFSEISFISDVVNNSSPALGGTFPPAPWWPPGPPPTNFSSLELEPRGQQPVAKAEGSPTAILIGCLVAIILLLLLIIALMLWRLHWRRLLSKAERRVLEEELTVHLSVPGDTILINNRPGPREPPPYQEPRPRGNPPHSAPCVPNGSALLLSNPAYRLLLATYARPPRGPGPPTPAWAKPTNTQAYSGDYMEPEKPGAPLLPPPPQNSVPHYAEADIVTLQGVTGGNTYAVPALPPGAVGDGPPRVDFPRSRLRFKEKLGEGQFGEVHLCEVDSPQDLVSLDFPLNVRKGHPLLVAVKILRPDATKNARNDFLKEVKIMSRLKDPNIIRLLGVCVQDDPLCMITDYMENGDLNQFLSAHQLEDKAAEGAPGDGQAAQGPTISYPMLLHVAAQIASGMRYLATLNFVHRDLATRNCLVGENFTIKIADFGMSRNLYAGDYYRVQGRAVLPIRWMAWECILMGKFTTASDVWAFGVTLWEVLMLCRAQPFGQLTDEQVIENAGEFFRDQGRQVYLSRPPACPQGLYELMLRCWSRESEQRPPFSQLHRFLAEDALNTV

Cc1ccc(C(=O)Nc2cccc(C(F)(F)F)c2)cc1-c1ccc2cn[nH]c2c1 [Compound 7, 3-(1H-Indazol-6-yl)-4-methyl-N-(3-(trifluoromethyl)phenyl)benzamide]
IC50 (DDR1): 9.74 nM

Cc1ccc(C(=O)Nc2cccc(C(F)(F)F)c2)cc1-c1ccc2nc(Nc3cnn(C4CC4)c3)ncc2c1 [Compound 24, 3-(2-((1-Cyclopropyl-1H-pyrazol-4-yl)amino)quinazolin-6-yl)-4-methyl-N-(3-(trifluoromethyl)phenyl)benzamide]
IC50 (DDR2; [3]): 2.8 ± 0.5 nM | IC50 (DDR1): 13.8 nM | inhibition of DDR2 phosphorylation [1]: high inhibitory activity

CCc1ccc(C(=O)Nc2cccc(C(F)(F)F)c2)cc1-c1ccc2nc(Nc3cnn(C)c3)ncc2c1 [Compound 32, 4-Ethyl-3-(2-((1-methyl-1H-pyrazol-4-yl)amino)quinazolin-6-yl)-N-(3-(trifluoromethyl)phenyl)benzamide]
IC50 (DDR2; [3]): 4.1 ± 0.7 nM | inhibition at 0.1 µM (RET): 77.1% | inhibition at 0.1 µM (Flt-3): 61.8%

COc1ccc(C(=O)Nc2cccc(C(F)(F)F)c2)cc1-c1ccc2nc(Nc3cnn(C)c3)ncc2c1 [Compound 33, 4-Methoxy-3-(2-((1-methyl-1H-pyrazol-4-yl)amino)quinazolin-6-yl)-N-(3-(trifluoromethyl)phenyl)benzamide]
IC50 (DDR2; [3]): 2.3 ± 0.5 nM | inhibition at 0.1 µM (RET): 41.3% | inhibition at 0.1 µM (Flt-3): 59.7%

O=C(Nc1cccc(C(F)(F)F)c1)c1ccc(C2CC2)c(-c2ccc3nc(Nc4cnn(C5CC5)c4)ncc3c2)c1 [Compound 36, 4-Cyclopropyl-3-(2-((1-cyclopropyl-1H-pyrazol-4-yl)amino)quinazolin-6-yl)-N-(3-(trifluoromethyl)phenyl)benzamide]
IC50 (DDR1): 16 nM | inhibition at 0.1 µM (Flt-3): 0% | KDR inhibition ratio (KDR; 10 nmol/L): over 50% | inhibition at 0.1 µM (KDR): 100% | ABL inhibition ratio (ABL): over 50% | inhibition of DDR2 phosphorylation [1]: high inhibitory activity

Cc1ccc(NC(=O)Nc2cccc(C(F)(F)F)c2)cc1-c1ccc2nc(Nc3cnn(C)c3)ncc2c1 [Compound 37, 1-(4-Methyl-3-(2-((1-methyl-1H-pyrazol-4-yl)amino)quinazolin-6-yl)phenyl)-3-(3-(trifluoromethyl)phenyl)urea]
inhibition at 0.1 µM (KDR): 89.3%

Cc1ccc(C(=O)NCc2cccc(C(F)(F)F)c2)cc1-c1ccc2nc(Nc3cnn(C)c3)ncc2c1 [Compound 38, 4-Methyl-3-(2-((1-methyl-1H-pyrazol-4-yl)amino)quinazolin-6-yl)-N-(3-(trifluoromethyl)benzyl)benzamide]
inhibition at 0.1 µM (KDR): 94%

Cc1ccc(NC(=O)C(C)c2cccc(C(F)(F)F)c2)cc1-c1ccc2nc(Nc3cnn(C)c3)ncc2c1 (stereo not drawn) [Compound 39, N-(4-Methyl-3-(2-((1-methyl-1H-pyrazol-4-yl)amino)quinazolin-6-yl)phenyl)-2-(3-(trifluoromethyl)phenyl)propanamide]
inhibition at 0.1 µM (KDR): 70.2%

Cc1ccc(C(C)NC(=O)c2cccc(C(F)(F)F)c2)cc1-c1ccc2nc(Nc3cnn(C4CC4)c3)ncc2c1 (stereo not drawn) [Compound 43, N-(1-(3-(2-((1-Cyclopropyl-1H-pyrazol-4-yl)amino)quinazolin-6-yl)-4-methylphenyl)ethyl)-3-(trifluoromethyl)benzamide]
IC50 (DDR2; [3]): 4.3 ± 1 nM | inhibition at 0.1 µM (KDR): 26.9%

COC(=O)c1ccc2c(c1)NC(=O)/C2=C(\Nc1ccc(N(C)C(=O)CN2CCN(C)CC2)cc1)c1ccccc1 [nintedanib]
weight of mice at the end of the treatment ([2]; 60 mg/kg once daily): 24.54 ± 2.09 g | weight recovery ratio ([2]; BLM mice, 60 mg/kg): 12.93% | Masson score ([2]; BLM mice, 60 mg/kg, vehicle 2.67 ± 0.57, scale 1–4): 1.89 ± 0.55

N-(3-((3,5-Dimethylpiperazin-1-yl)methyl)-5-(trifluoromethyl)phenyl)-4-methyl-3-(2-((1-methyl-1H-pyrazol-4-yl)amino)quinazolin-6-yl)benzamide [Compound 29]
IC50 (DDR2; read-out: DDR2 IC50, two separate experiments): 2.7 ± 0.2 nM | RET inhibition @10 nmol/L (RET; 10 nmol/L): 91.6% | Flt-3 inhibition @10 nmol/L (Flt-3; 10 nmol/L): 93.8%
